Reference: ChEMBL document CHEMBL1649064, “Antimalarial activity of novel 5-aryl-8-aminoquinoline derivatives” (J Med Chem, 2011)
≈ marks a conversion by molar mass, not a printed value. Calls of active or inactive are those of the source. No cut-off for these calls is given here.

Key:
[1] = Half life in human microsomes by LC-MS/MS analysis; format: ADME, Microsome
Method in brief: (§1)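 Microsomal stability run on a robotic sample processor in 96-well format, following an internal SOP. Parent compound quantified by LC-MS/MS with fast LC gradient or isocratic methods.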

[2] = Half life in mouse microsomes by LC-MS/MS analysis; format: ADME, Microsome; method in brief: as §1
Plasmodium berghei [3] = assay: Prophylactic antimalarial activity against Plasmodium berghei infected Exoerythrocytic mouse model; format: functional
Method in brief: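 Mice infected with P. berghei sporozoites by intravenous inoculation. Compounds given orally once daily for 3 days at up to 320 mg/kg/day. Read-out was cure and delay of patency in groups of 4 mice.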

Plasmodium berghei [4] = assay: Prophylactic antimalarial activity against Plasmodium berghei infected Exoerythrocytic mouse model at 320 mg/kg, po for 3 days; format: functional, organism-based; set-up: dose 320 mg/kg
Method in brief: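 Mice infected with P. berghei sporozoites by intravenous inoculation. Compound given orally daily for 3 days. Read-outs were cure and delay of patency.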

Plasmodium falciparum [5] = assay: Antimalarial activity against mefloquine-resistant Plasmodium falciparum CDC Sierra Leone 1 D6 after 48 hrs by [3H]hypoxanthine uptake assay; format: functional, organism-based
Method in brief: (§2)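 Compounds dissolved in DMSO, diluted 400-fold in RPMI 1640 with 25 mM Hepes, 32 mM NaHCO₃ and 10% Albumax I, then 2-fold serial dilutions over 11 concentrations. Parasites exposed 48 h at 37 °C under 5% O₂/5% CO₂/90% N₂, then [³H]-hypoxanthine added for a further 18 h. DNA harvested onto glass filters and counted. IC50 from a nonlinear regression logistic dose-response model.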

Plasmodium falciparum [6] = assay: Antimalarial activity against mefloquine-susceptible Plasmodium falciparum CDC Indochina 3 W2 after 48 hrs by [3H]hypoxanthine uptake assay; format: functional, organism-based; method in brief: as §2
RAW264.7 = assay: Cytotoxicity against mouse RAW264.7 cells after 24 hrs by MTT assay; format: cell-based; details: RAW264.7, 24 h
Method in brief: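 Macrophage line from ATCC, seeded at 2.5 × 10⁴ cells/well and left ~12 h. Drug stocks in DMSO, serially diluted to 0.29-48 μg/mL/well. Exposure 24 h, then drug removed and fresh medium added for a further 24 h recovery. Viability read by MTT. Controls were no-cell background, untreated cells and 0.6% DMSO. Duplicate runs, IC50 from sigmoidal variable-slope fit.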

[7] = Therapeutic index, ratio of IC50 for mouse RAW264.7 cells to IC50 for mefloquine-resistant Plasmodium falciparum CDC Sierra Leone 1 D6; format: cell-based; details: read-out: TI
Method in brief: (§3)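 RAW 264.7 macrophages seeded at 2.5 × 10⁴ cells/well and pre-incubated about 12 h. Exposed 24 h to 0.29-48 μg/mL of DMSO-dissolved drug, then drug removed, fresh medium added and 24 h recovery. Viability by MTT, with background, untreated and 0.6% DMSO controls. Duplicate runs, IC50 by sigmoidal variable-slope fit. Index is the macrophage IC50 over the P. falciparum IC50.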

[8] = Therapeutic index, ratio of IC50 for mouse RAW264.7 cells to IC50 for mefloquine-susceptible Plasmodium falciparum CDC Indochina 3 W2; format: cell-based; details: read-out: TI; method in brief: as §3

Row | Compound | half-life [1] [h] | half-life [2] [h] | MAC (Plasmodium berghei [3]) [mg/kg/day] | MTD (Plasmodium berghei [3]) [mg/kg/day] | Activity (Plasmodium berghei [4]) | IC50 (Plasmodium falciparum [5]) [µg/mL] | IC50 (Plasmodium falciparum [6]) [µg/mL] | IC50 (RAW264.7) [µg/mL] | selectivity ratio [7] | selectivity ratio [8]
1 | COc1cccc(-c2c(OC)cc(NC(C)CCCN)c3nc(OC)cc(C)c23)c1.O=C(O)CCC(=O)O (stereo not drawn) | > 1 | > 1 | >480 | >480 | inactive | 2.8 | 0.8 | 3.1 | 1.11 | 3.87
2 | COc1cc(NC(C)CCCN)c2ncccc2c1 (stereo not drawn) [PRIMAQUINE] | > 1 | 0.35 | 60 | <120 | – | 2.1 (≈ 8.1 µM) | 0.9 (≈ 3.47 µM) | 38.7 (≈ 149 µM) | 18.4 | 43
3 | COc1cc(C)c2c(Oc3cccc(C(F)(F)F)c3)c(OC)cc(NC(C)CCCN)c2n1 (stereo not drawn) [TAFENOQUINE] | > 1 | > 1 | 7.5 | 120 | – | 2.7 (≈ 5.83 µM) | 0.8 (≈ 1.73 µM) | 5.9 (≈ 12.7 µM) | 2.2 | 7.38
4 | COc1cc(NC(C)CCCNC(=O)OC(C)(C)C)c2nc(C(F)(F)F)cc(C)c2c1-c1cccc(C(F)(F)F)c1 (stereo not drawn) | 0.3 | 0.3 | >960 | >960 | inactive | 1.1 (≈ 1.88 µM) | 2.8 (≈ 4.78 µM) | > 48 | > 39.7 | > 17
5 | COc1cc(NC(C)CCCNC(=O)OC(C)(C)C)c2nc(C(F)(F)F)cc(C)c2c1-c1ccc(C(F)(F)F)cc1 (stereo not drawn) | 0.5 | 0.267 | >960 | >960 | inactive | 1.3 (≈ 2.22 µM) | 1.4 (≈ 2.39 µM) | > 48 | > 36 | > 34
6 | COc1cc(NC(C)CCCNC(=O)OC(C)(C)C)c2nc(C(F)(F)F)cc(C)c2c1-c1cccc(C)c1 (stereo not drawn) | 0.217 | 0.183 | >960 | >960 | inactive | 0.2 (≈ 0.376 µM) | 0.9 (≈ 1.69 µM) | > 48 | > 240 | > 59
7 | COc1cc(C)c2c(-c3ccccc3)c(OC)cc(NC(C)CCCN)c2n1.O=C(O)CCC(=O)O (stereo not drawn) | > 1 | > 1 | – | – | – | 3.2 | 1.3 | 1.9 | 0.59 | 1.46
8 | COc1cc(C)c2c(-c3cccc(C)c3)c(OC)cc(NC(C)CCCN)c2n1.O=C(O)CCC(=O)O (stereo not drawn) | > 1 | > 1 | 960 | 960 | Active | 1.3 | 0.7 | 1.9 | 1.46 | 2.71
9 | COc1cc(C)c2c(-c3cccc(C(F)(F)F)c3)c(OC)cc(NC(C)CCCN)c2n1.O=C(O)CCC(=O)O (stereo not drawn) | > 1 | > 1 | >480 | >480 | inactive | 2.7 | 1.3 | 1.3 | 0.48 | 1
10 | COc1cc(NC(C)CCCN)c2nc(C(F)(F)F)cc(C)c2c1-c1cccc(C)c1.O=C(O)CCC(=O)O (stereo not drawn) | > 1 | > 1 | – | – | – | 0.2 | 0.9 | 1.8 | 9 | 2
11 | COc1cc(NC(C)CCCN)c2nc(C(F)(F)F)cc(C)c2c1-c1ccc(C(F)(F)F)cc1.O=C(O)CCC(=O)O (stereo not drawn) | > 1 | > 1 | – | – | – | 1.7 | 0.8 | 10.1 | 5.94 | 12.6
12 | COc1cccc(-c2c(OC)cc(NC(C)CCCNC(=O)OC(C)(C)C)c3nc(C(F)(F)F)cc(C)c23)c1 (stereo not drawn) | 0.15 | 0.133 | >960 | >960 | inactive | 0.3 (≈ 0.548 µM) | 0.6 (≈ 1.1 µM) | > 80.2 | > 267 | > 134
13 | COc1cc(C)c2c(-c3ccc(Cl)c(Cl)c3)c(OC)cc(NC(C)CCCN)c2n1.O=C(O)CCC(=O)O (stereo not drawn) | > 1 | > 1 | >480 | 120 | inactive | 2.9 | 1.2 | 1.7 | 0.58 | 1.42
14 | COc1cc(NC(C)CCCN)c2nc(C(F)(F)F)cc(C)c2c1-c1ccccc1.O=C(O)CCC(=O)O (stereo not drawn) | > 1 | > 1 | >960 | 480 | inactive | 2.8 | 1.4 | 3.1 | 1.11 | 2.21
15 | COc1cc(NC(C)CCCN)c2nc(C(F)(F)F)cc(C)c2c1-c1cccc(C(F)(F)F)c1.O=C(O)CCC(=O)O (stereo not drawn) | > 1 | > 1 | – | – | – | 1.4 | 0.5 | 1.5 | 1.07 | 3
16 | COc1cc(C)c2c(-c3ccc(C(F)(F)F)cc3)c(OC)cc(NC(C)CCCN)c2n1.O=C(O)CCC(=O)O (stereo not drawn) | > 1 | > 1 | >480 | >480 | inactive | 2.2 | 1.3 | 1.2 | 0.54 | 0.92
17 | COc1cccc(-c2c(OC)cc(NC(C)CCCN)c3nc(C(F)(F)F)cc(C)c23)c1.O=C(O)CCC(=O)O (stereo not drawn) | > 1 | > 1 | – | – | – | 0.3 | 0.6 | 1.5 | 5 | 2.5
